ChEMBL document CHEMBL1641492, “Design, synthesis and biological evaluation of novel L-lysine ureido derivatives as aminopeptidase N inhibitors” (Bioorg Med Chem, 2011)

Target: T1, Aminopeptidase N (Sus scrofa, UniProt P15145)
T1 sequence (P15145 whole entry): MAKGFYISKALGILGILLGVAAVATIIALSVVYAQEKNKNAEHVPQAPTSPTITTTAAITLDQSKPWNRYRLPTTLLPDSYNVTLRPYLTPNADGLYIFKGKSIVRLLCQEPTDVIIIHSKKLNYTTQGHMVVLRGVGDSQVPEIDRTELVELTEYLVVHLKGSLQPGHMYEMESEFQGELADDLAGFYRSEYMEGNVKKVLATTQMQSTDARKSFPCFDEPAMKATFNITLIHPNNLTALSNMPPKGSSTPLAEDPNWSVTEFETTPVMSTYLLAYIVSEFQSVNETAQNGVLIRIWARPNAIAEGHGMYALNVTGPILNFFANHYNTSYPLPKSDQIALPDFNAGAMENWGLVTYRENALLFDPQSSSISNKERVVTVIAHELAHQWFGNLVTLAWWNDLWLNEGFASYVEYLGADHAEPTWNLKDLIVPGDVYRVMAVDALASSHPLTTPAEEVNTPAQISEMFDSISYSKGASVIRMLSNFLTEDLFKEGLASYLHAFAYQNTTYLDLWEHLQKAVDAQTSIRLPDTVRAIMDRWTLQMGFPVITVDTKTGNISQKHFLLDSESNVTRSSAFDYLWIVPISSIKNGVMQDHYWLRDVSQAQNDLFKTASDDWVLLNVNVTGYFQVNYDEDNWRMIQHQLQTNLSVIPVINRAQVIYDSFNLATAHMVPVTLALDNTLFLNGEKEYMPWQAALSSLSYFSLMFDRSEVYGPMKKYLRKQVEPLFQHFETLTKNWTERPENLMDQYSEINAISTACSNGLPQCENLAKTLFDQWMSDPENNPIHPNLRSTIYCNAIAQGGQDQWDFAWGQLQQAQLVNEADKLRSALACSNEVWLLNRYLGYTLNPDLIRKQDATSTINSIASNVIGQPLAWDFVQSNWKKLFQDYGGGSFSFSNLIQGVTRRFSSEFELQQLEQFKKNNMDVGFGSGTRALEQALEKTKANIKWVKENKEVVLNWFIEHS
Assay: Inhibition of porcine kidney microsomal APN after 10 mins at room temperature by spectrophotometry
Details: not given
Method in brief: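 Porcine kidney microsomal aminopeptidase (lyophilized, 15–25 units/mg protein), 6 µg/mL final, preincubated with inhibitor 10 min at room temperature. Substrate L-Leu-p-nitroanilide, 50 mM PBS pH 7.2, 37 °C. Inhibitor solutions in assay buffer adjusted to pH 7.5. IC50 as mean ± SD of three independent assays.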

SMILES	IC50 [µM]
CC[C@@H](C)[C@H](NC(=O)N[C@@H](CCCCNC(=O)OCc1ccccc1)C(=O)NO)C(=O)NO	> 50
O=C(N[C@@H](CCCCNC(=O)OCc1ccccc1)C(=O)NO)N[C@@H](Cc1ccccc1)C(=O)NO	14.5
CSCC[C@H](NC(=O)N[C@@H](CCCCNC(=O)OCc1ccccc1)C(=O)NO)C(=O)NO	14.4
COC(=O)[C@H](CCCCNC(=O)OCc1ccccc1)NC(=O)N[C@H](C(=O)OC)C(C)C	> 50
COC(=O)[C@H](CCCCNC(=O)OCc1ccccc1)NC(=O)N[C@@H](CC(C)C)C(=O)OC	> 50
CC[C@@H](C)[C@H](NC(=O)N[C@@H](CCCCNC(=O)OCc1ccccc1)C(=O)OC)C(=O)OC	> 50
COC(=O)[C@H](CCCCNC(=O)OCc1ccccc1)NC(=O)N[C@@H](Cc1ccccc1)C(=O)OC	> 50
COC(=O)[C@H](CCCCNC(=O)OCc1ccccc1)NC(=O)N[C@@H](CCSC)C(=O)OC	> 50
O=C(O)CNC(=O)N[C@@H](CCCCNC(=O)OCc1ccccc1)C(=O)O	> 50
C[C@H](NC(=O)N[C@@H](CCCCNC(=O)OCc1ccccc1)C(=O)O)C(=O)O	> 50
CC(C)[C@H](NC(=O)N[C@@H](CCCCNC(=O)OCc1ccccc1)C(=O)O)C(=O)O	> 50
CC(C)C[C@H](NC(=O)N[C@@H](CCCCNC(=O)OCc1ccccc1)C(=O)O)C(=O)O	> 50
CC[C@@H](C)[C@H](NC(=O)N[C@@H](CCCCNC(=O)OCc1ccccc1)C(=O)O)C(=O)O	> 50
O=C(N[C@@H](CCCCNC(=O)OCc1ccccc1)C(=O)O)N[C@@H](Cc1ccccc1)C(=O)O	> 50
CSCC[C@H](NC(=O)N[C@@H](CCCCNC(=O)OCc1ccccc1)C(=O)O)C(=O)O	> 50
O=C(CNC(=O)N[C@@H](CCCCNC(=O)OCc1ccccc1)C(=O)NO)NO	20.4
C[C@H](NC(=O)N[C@@H](CCCCNC(=O)OCc1ccccc1)C(=O)NO)C(=O)NO	19.9
CC(C)C[C@H](NC(=O)N[C@@H](CCCCNC(=O)OCc1ccccc1)C(=O)NO)C(=O)NO	4.51
COC(=O)[C@H](CCCCNC(=O)OCc1ccccc1)NC(=O)NCc1ccccc1	> 50
COC(=O)[C@H](CCCCNC(=O)OCc1ccccc1)NC(=O)NCCc1ccccc1	> 50
COC(=O)[C@H](CCCCNC(=O)OCc1ccccc1)NC(=O)NC(C)(C)C	> 50
O=C(NCc1ccccc1)N[C@@H](CCCCNC(=O)OCc1ccccc1)C(=O)NO	16.4
O=C(NCCc1ccccc1)N[C@@H](CCCCNC(=O)OCc1ccccc1)C(=O)NO	> 50
CC(C)(C)NC(=O)N[C@@H](CCCCNC(=O)OCc1ccccc1)C(=O)NO	> 50
COC(=O)CNC(=O)N[C@@H](CCCCNC(=O)OCc1ccccc1)C(=O)OC	> 50
COC(=O)[C@H](C)NC(=O)N[C@@H](CCCCNC(=O)OCc1ccccc1)C(=O)OC	> 50

Tested on: not listed separately
Assay: Antiproliferative activity against human ES2 cells after 48 hrs by MTT assay
Format: functional, cell-based
Details: ES-2, 48 h
Method in brief: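 ES-2 human cells seeded at 5000 per well, adhered 10 h, then exposed to 2500, 500, 100, 20 and 4 µg/mL compound for 48 h. MTT 0.5% solution added, 4 h further incubation, formazan dissolved in DMSO, absorbance at 570 nm. Three independent experiments, mean with SE.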

SMILES	IC50 [µM]
O=C(N[C@@H](CCCCNC(=O)OCc1ccccc1)C(=O)NO)N[C@@H](Cc1ccccc1)C(=O)NO	395
CSCC[C@H](NC(=O)N[C@@H](CCCCNC(=O)OCc1ccccc1)C(=O)NO)C(=O)NO	356
C[C@H](NC(=O)N[C@@H](CCCCNC(=O)OCc1ccccc1)C(=O)NO)C(=O)NO	415
CC(C)C[C@H](NC(=O)N[C@@H](CCCCNC(=O)OCc1ccccc1)C(=O)NO)C(=O)NO	291
CC(C)C[C@H](NC(=O)[C@@H](O)[C@H](N)Cc1ccccc1)C(=O)O [UBENIMEX]	332
